Measured values reported in ChEMBL document CHEMBL2016433 (Bioorg Med Chem, 2012).
Active and inactive are the calls of the source.

Columns and labels:
[1] = tested on: U-937; experiment: Induction of apoptosis in human U937 cells after 24 hrs by acridine orange staining based microscopy; type: functional, cell-based
Method in brief: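 U937 cells were treated for 24 h at 37 °C with 1–100 µM compound or vehicle, then stained with acridine orange. Over 600 cells were scored by fluorescence microscopy; apoptosis was defined as uniformly stained nuclei with chromatin condensation or nuclear fragmentation. Mean and SD of at least three determinations.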

[2] = tested on: U-937; experiment: Induction of cell death in human U937 cells assessed at 1 to 100 microM after 24 hrs by trypan blue exclusion method relative to untreated control; type: functional
Method in brief: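 U937 cells (5×10^4 per well) exposed for 24 h at 37 °C, 5% CO₂ to 1 in 10 serial dilutions from 1 to 100 µM in RPMI-1640 with 5% FBS. Compounds came from 20 mM stocks in DMSO or medium. Controls got vehicle at equal amounts. Membrane-permeable cells were counted by trypan blue exclusion in a haemocytometer and expressed as percent. Mean and standard deviation from at least three determinations.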

[3] = tested on: U-937; experiment: Cytotoxicity against human U937 cells assessed as induction of cell death at 1 to 100 microM after 24 hrs by trypan blue exclusion method; type: functional, cell-based
[4] = tested on: THP-1; experiment: Cytotoxicity against human THP1 cells after 24 hrs by trypan blue exclusion assay; type: functional
[5] = tested on: THP-1; experiment: Induction of apoptosis in human THP1 cells after 24 hrs by acridine orange staining based fluorescence microscopy; type: functional
Method in brief: (§1)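 HeLa, MOLT-3 and THP-1 cells were treated with increasing concentrations for 24 h, then stained with acridine orange and more than 600 cells scored by fluorescence microscopy for condensed or fragmented nuclei. AC30 is the concentration giving 30% apoptotic cells, from a best-fit curve versus log concentration.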

[6] = tested on: MOLT-3; experiment: Cytotoxicity against human MOLT3 cells after 24 hrs by trypan blue exclusion assay; type: functional
[7] = tested on: MOLT-3; experiment: Cytotoxicity against human MOLT3 cells assessed as cell viability after 24 hrs; type: functional, cell-based; conditions: MOLT-3, 24 h
[8] = tested on: MOLT-3; experiment: Induction of apoptosis in human MOLT3 cells after 24 hrs by acridine orange staining based fluorescence microscopy; type: functional; method in brief: as §1
[9] = tested on: THP-1; experiment: Cytotoxicity against human THP1 cells assessed as cell viability after 24 hrs; type: functional, cell-based; conditions: THP-1, 24 h
[10] = tested on: U-937; experiment: Cytostatic against human U937 cells assessed as reduction in absolute number of total cells after 24 hrs by haemocytometry; type: functional, cell-based
Method in brief: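 U937 cells, 5×10^4 per well in RPMI-1640 with 5% FBS, 2 mM L-glutamine and penicillin-streptomycin, were exposed to 1 in 10 serial dilutions from 100 µM to 1 µM (stocks 20 mM in DMSO or medium), or to vehicle, for 24 h at 37 °C in CO₂. Total cells were counted by haemocytometer; mean and SD of at least three determinations.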

| Compound | Activity [1] | Activity [2] [%] | Activity [3] | further results |
| --- | --- | --- | --- | --- |
| CC(=O)OC[C@H]1O[C@@H](SSCc2c(C)c(CSS[C@@H]3O[C@H](COC(C)=O)[C@@H](OC(C)=O)[C@H](OC(C)=O)[C@H]3OC(C)=O)c(C)c(CSS[C@@H]3O[C@H](COC(C)=O)[C@@H](OC(C)=O)[C@H](OC(C)=O)[C@H]3OC(C)=O)c2C)[C@H](OC(C)=O)[C@@H](OC(C)=O)[C@@H]1OC(C)=O | inactive | 25 | Active |  |
| CCc1c(CSS[C@@H]2O[C@H](CO)[C@@H](O)[C@H](O)[C@H]2O)c(CC)c(CSS[C@@H]2O[C@H](CO)[C@@H](O)[C@H](O)[C@H]2O)c(CC)c1CSS[C@@H]1O[C@H](CO)[C@@H](O)[C@H](O)[C@H]1O | inactive | 25 | Active |  |
| CCc1c(CSS[C@@H]2O[C@H](COC(C)=O)[C@@H](OC(C)=O)[C@H](OC(C)=O)[C@H]2OC(C)=O)c(CC)c(CSS[C@@H]2O[C@H](COC(C)=O)[C@@H](OC(C)=O)[C@H](OC(C)=O)[C@H]2OC(C)=O)c(CC)c1CSS[C@@H]1O[C@H](COC(C)=O)[C@@H](OC(C)=O)[C@H](OC(C)=O)[C@H]1OC(C)=O | inactive | 25 | Active |  |
| CC(=O)OC[C@H]1O[C@@H](S)[C@H](OC(C)=O)[C@@H](OC(C)=O)[C@H]1OC(C)=O | inactive |  |  | CC30 [4]: >100 µM; AC30 [5]: >100 µM; CC30 [6]: >100 µM; IC50 [7]: > 100 µM; AC30 [8]: >100 µM; IC50 [9]: > 100 µM |
| CC(=O)OC[C@H]1O[C@@H](SSCc2ccc(CSS[C@@H]3O[C@H](COC(C)=O)[C@@H](OC(C)=O)[C@H](OC(C)=O)[C@H]3OC(C)=O)cc2)[C@H](OC(C)=O)[C@@H](OC(C)=O)[C@@H]1OC(C)=O |  |  | Active |  |
| CC(=O)OC[C@H]1O[C@@H](SSCc2cccc(CSS[C@@H]3O[C@H](COC(C)=O)[C@@H](OC(C)=O)[C@H](OC(C)=O)[C@H]3OC(C)=O)c2)[C@H](OC(C)=O)[C@@H](OC(C)=O)[C@@H]1OC(C)=O | Active |  | Active | Activity [10]: Active |
